The values that follow come from ChEMBL document CHEMBL1240473, “Synthesis and bioassay of aminosulfonyl-1,3,4-oxadiazoles and their interconversion to 1,3,4-thiadiazoles” (2010).

Molecules are shown by their SMILES. Values after ≈ are worked out from the molar mass of the structure shown.

In general, MIC refers to the smallest concentration in the dilution series that meets the test's criterion for growth inhibition. Read a low MIC as a more susceptible organism.

Type in all cases: functional
Assay [1] deals with Aspergillus niger. Nature of the assay: Antimicrobial activity against Aspergillus niger NCIM 596 at 100 ug/disk after 48 hrs by agar disc-diffusion method. Particulars: NCIM 596, 48 h, read-out: DIZ. In outline:
(§1)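 Agar disc diffusion with NCIM strains. Sterile 6 mm filter-paper discs were moistened with compound in DMSO at 100 or 200 per disc and placed on agar plates pre-inoculated with each organism. Plates were incubated at 37 °C. Growth-inhibition zone diameter was read at 24 h for bacteria and 48 h for fungi.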
On the technique in general: A growth-free zone around the sample is the usual read-out of agar diffusion tests.

Assay [2] relates to Fusarium solani. Nature of the assay: Antimicrobial activity against Fusarium solani NCIM 1330 at 100 ug/disk after 48 hrs by agar disc-diffusion method. The settings on record: NCIM 1330, 48 h, read-out: DIZ. The procedure, abridged: as §1
A short description of assay [3]: Antioxidant activity assessed as nitric oxide scavenging activity at 100 uM after 120 min by Griess assay. The procedure, abridged: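 Sodium nitroprusside (5 mM) in phosphate buffer pH 7.4 was incubated with test compound dissolved in dioxane/methanol at 25 °C for 120 min. A solvent-only control was run in parallel. Aliquots were mixed 1:1 with Griess reagent (1% sulfanilamide, 0.1% N-naphthylethylenediamine dihydrochloride, 2% o-phosphoric acid in water).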
On the technique in general: The Griess reaction detects nitrite, a stable product of nitric oxide.

Assay [4] has as its system Bacillus subtilis. Description: Antimicrobial activity against Bacillus subtilis NCIM 2063 after 24 hrs by microdilution susceptibility method. The settings on record: NCIM 2063, 24 h. The procedure, abridged: (§2)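 Broth microdilution MIC with NCIM strains. Compounds and the references (chloramphenicol, antibacterial; ketoconazole, antifungal) were dissolved in DMSO at 800 and diluted two-fold from 400 down to 6.25. Wells were inoculated with the microbial suspension and incubated at 36 °C, 24 h for bacteria and 48 h for fungi. MIC was the lowest concentration with no visible growth.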
(Dilution methods test growth across graded concentrations, often in twofold steps.)

Assay [5] relates to Staphylococcus aureus. Nature of the assay: Antimicrobial activity against Staphylococcus aureus NCIM 5021 after 24 hrs by microdilution susceptibility method. Particulars: NCIM 5021, 24 h. The procedure, abridged: as §2
Assay [6] relates to Curvularia lunata. Nature of the assay: Antimicrobial activity against Curvularia lunata NCIM 716 at 200 ug/disk after 48 hrs by agar disc-diffusion method. The settings on record: NCIM 716, 48 h, read-out: DIZ. In outline:
as §1

Assay [7] has as its system Bacillus subtilis. Nature of the assay: Antimicrobial activity against Bacillus subtilis NCIM 2063 at 200 ug/disk after 24 hrs by agar disc-diffusion method. The settings on record: NCIM 2063, 24 h, read-out: DIZ. The procedure, abridged:
as §1

The subject of assay [8] is Radical scavenging activity. Description: Antioxidant activity assessed as DPPH free radical scavenging activity at 100 uM after 20 mins. The procedure, abridged:
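Compound solutions were added to DPPH in dioxane/ethanol and kept at ambient temperature for 20 min, then absorbance was read at 517 nm. Percent inhibition = (A_control − A_sample)/A_control × 100, […].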

Assay [9] has as its system Staphylococcus aureus. Nature of the assay: Antimicrobial activity against Staphylococcus aureus NCIM 5021 at 200 ug/disk after 24 hrs by agar disc-diffusion method. Particulars: NCIM 5021, 24 h, read-out: DIZ. The procedure, abridged: as §1
The subject of assay [10] is Fusarium solani. Nature of the assay: Antimicrobial activity against Fusarium solani NCIM 1330 at 200 ug/disk after 48 hrs by agar disc-diffusion method. The settings on record: NCIM 1330, 48 h, read-out: DIZ. The procedure, abridged:
as §1

Assay [11] has as its system Aspergillus niger. Nature of the assay: Antimicrobial activity against Aspergillus niger NCIM 596 after 48 hrs by microdilution susceptibility method. Particulars: NCIM 596, 48 h. The procedure, abridged:
as §2

Assay [12] concerns Staphylococcus aureus. Nature of the assay: Antimicrobial activity against Staphylococcus aureus NCIM 5021 at 100 ug/disk after 24 hrs by agar disc-diffusion method. Particulars: NCIM 5021, 24 h, read-out: DIZ. The procedure, abridged:
as §1

Assay [13] has as its system Aspergillus niger. Description: Antimicrobial activity against Aspergillus niger NCIM 596 at 200 ug/disk after 48 hrs by agar disc-diffusion method. Particulars: NCIM 596, 48 h, read-out: DIZ. In outline:
as §1

Assay [14] has as its system Proteus vulgaris. Description: Antimicrobial activity against Proteus vulgaris NCIM 2027 after 24 hrs by microdilution susceptibility method. Particulars: NCIM 2027, 24 h.
Assay [15] concerns Bacillus subtilis. Nature of the assay: Antimicrobial activity against Bacillus subtilis NCIM 2063 at 100 ug/disk after 24 hrs by agar disc-diffusion method. The settings on record: NCIM 2063, 24 h, read-out: DIZ. In outline:
as §1

The test system of assay [16] is Klebsiella pneumoniae. Nature of the assay: Antimicrobial activity against Klebsiella pneumoniae NCIM 2957 at 100 ug/disk after 24 hrs by agar disc-diffusion method. Particulars: NCIM 2957, 24 h, read-out: DIZ. In outline:
as §1

Assay [17] concerns Klebsiella pneumoniae. Description: Antimicrobial activity against Klebsiella pneumoniae NCIM 2957 after 24 hrs by microdilution susceptibility method. Particulars: NCIM 2957, 24 h. The procedure, abridged:
as §2

Assay [18] has as its system Klebsiella pneumoniae. Nature of the assay: Antimicrobial activity against Klebsiella pneumoniae NCIM 2957 at 200 ug/disk after 24 hrs by agar disc-diffusion method. Particulars: NCIM 2957, 24 h, read-out: DIZ. In outline:
as §1

Assay [19] has as its system Curvularia lunata. Nature of the assay: Antimicrobial activity against Curvularia lunata NCIM 716 after 48 hrs by microdilution susceptibility method. The settings on record: NCIM 716, 48 h. The procedure, abridged:
as §2

The subject of assay [20] is Curvularia lunata. Description: Antimicrobial activity against Curvularia lunata NCIM 716 at 100 ug/disk after 48 hrs by agar disc-diffusion method. The settings on record: NCIM 716, 48 h, read-out: DIZ. In outline: as §1
Assay [21] has as its system Proteus vulgaris. Description: Antimicrobial activity against Proteus vulgaris NCIM 2027 at 200 ug/disk after 24 hrs by agar disc-diffusion method. The settings on record: NCIM 2027, 24 h, read-out: DIZ.
For assay [22], the system named is Proteus vulgaris. Description: Antimicrobial activity against Proteus vulgaris NCIM 2027 at 100 ug/disk after 24 hrs by agar disc-diffusion method. The settings on record: NCIM 2027, 24 h, read-out: DIZ.
Assay [23] relates to Fusarium solani. Description: Antimicrobial activity against Fusarium solani NCIM 1330 after 48 hrs by microdilution susceptibility method. Particulars: NCIM 1330, 48 h. In outline: as §2

On to `O=S(=O)(Cc1nnc(CS(=O)(=O)c2ccccc2)s1)Nc1ccccc1`, for which the zone of inhibition at 100 µg/disc in assay [1] is 29 mm; in [2], 31 mm; in assay [12], 27 mm; in [15], 29 mm; in assay [16], 27 mm; in assay [20], 30 mm. Further, the zone of inhibition at 100 µg/disc in assay [22] amounted to 23 mm. The Activity came out at 22.6% in [3] and 23.8% in assay [8]. For the same compound, the minimum inhibitory concentration (MIC) in assay [4] amounted to 25 µg/mL (≈ 61 µM); in assay [5] it was 50 µg/mL (≈ 122 µM); in assay [11] it was 50 µg/mL (≈ 122 µM); in [14] it was 100 µg/mL (≈ 244 µM); in [17], 50 µg/mL (≈ 122 µM); in assay [19], 100 µg/mL (≈ 244 µM). In assay [23], this compound showed a minimal inhibitory concentration (MIC) of 100 µg/mL (≈ 244 µM). For the same compound, the zone of inhibition at 200 µg/disc in assay [6] came out at 32 mm; in [7], 31 mm; in assay [9], 30 mm; in [10] it was 33 mm; in assay [13] it was 30 mm; in assay [18], 29 mm. The zone of inhibition at 200 µg/disc in assay [21] worked out at 26 mm.
As for `CC(=O)N1CCN(c2ccc(OCC3COC(Cn4ccnc4)(c4ccc(Cl)cc4Cl)O3)cc2)CC1` (stereo not drawn) [KETOCONAZOLE], the zone of inhibition at 100 µg/disc stood at 36 mm in assay [1], 38 mm in assay [2] and 41 mm in [20]. The results for the zone of inhibition at 200 µg/disc in assay [6], in assay [10] and in [13] were 44 mm, 42 mm and 39 mm, respectively. Moreover, the minimal inhibitory concentration (MIC) in [11] turned out to be 6.25 µg/mL (≈ 11.8 µM); in assay [19], 6.25 µg/mL (≈ 11.8 µM); in [23] it was 12.5 µg/mL (≈ 23.5 µM).
On to `Cc1ccc(NS(=O)(=O)Cc2nnc(CS(=O)(=O)c3ccc(C)cc3)s2)cc1`, for which the zone of inhibition at 100 µg/disc is 22 mm in assay [1]; 27 mm in assay [2]; 25 mm in [12]; 27 mm in [15]; 25 mm in assay [16]; 25 mm in [20]. The zone of inhibition at 100 µg/disc in assay [22] worked out at 24 mm. The Activity is 20.3% in [3] and 21.7% in [8]. The MIC in assay [4] was 50 µg/mL (≈ 114 µM); in assay [5], 50 µg/mL (≈ 114 µM); in assay [11] it was 100 µg/mL (≈ 229 µM); in [14], 100 µg/mL (≈ 229 µM); in assay [17], 100 µg/mL (≈ 229 µM); in [19], 100 µg/mL (≈ 229 µM). Inhibition of growth in [23] (MIC) required 50 µg/mL (≈ 114 µM). Further, the zone of inhibition at 200 µg/disc in [6] came to 33 mm; in assay [7], 29 mm; in [9], 28 mm; in assay [10], 35 mm; in assay [13], 26 mm; in assay [18], 27 mm. In addition, the zone of inhibition at 200 µg/disc in assay [21] was 26 mm.
With `O=S(=O)(Cc1nnc(-c2ccc(Cl)cc2)s1)Nc1ccc(Cl)cc1`, the zone of inhibition at 100 µg/disc in assay [1] is 20 mm; in assay [2] it was 27 mm; in assay [12] it was 25 mm; in assay [15] it was 23 mm; in [16] it was 19 mm; in assay [20], 25 mm. The zone of inhibition at 100 µg/disc in assay [22] amounted to 18 mm. Besides, the results for the Activity in [3] and in assay [8] were 35.7% and 34.6%, respectively. The MIC in [4] came to 100 µg/mL (≈ 250 µM); in [5] it was 100 µg/mL (≈ 250 µM); in assay [11], 200 µg/mL (≈ 500 µM); in [14], 200 µg/mL (≈ 500 µM); in assay [17], 200 µg/mL (≈ 500 µM); in assay [19] it was 100 µg/mL (≈ 250 µM). This compound also yielded a minimal inhibitory concentration (MIC) in assay [23] of 200 µg/mL (≈ 500 µM). Further, the zone of inhibition at 200 µg/disc was found to be 27 mm in assay [6]; 26 mm in assay [7]; 27 mm in assay [9]; 30 mm in assay [10]; 23 mm in assay [13]; 22 mm in assay [18]. For the same compound, the zone of inhibition at 200 µg/disc in assay [21] worked out at 20 mm.
Consider `O=S(=O)(Cc1nnc(CS(=O)(=O)c2ccc(Cl)cc2)s1)Nc1ccc(Cl)cc1`, for which the zone of inhibition at 100 µg/disc in assay [1] came to 32 mm; in assay [2], 33 mm; in assay [12], 31 mm; in assay [15], 28 mm; in assay [16], 28 mm; in [20], 34 mm. The zone of inhibition at 100 µg/disc in assay [22] amounted to 25 mm. In addition, the figures for the Activity in assay [3] and in assay [8] were 28.2% and 29.9%, respectively. Moreover, the MIC in assay [4] was 25 µg/mL (≈ 52.3 µM); in [5], 25 µg/mL (≈ 52.3 µM); in assay [11] it was 50 µg/mL (≈ 105 µM); in assay [14], 50 µg/mL (≈ 105 µM); in assay [17] it was 50 µg/mL (≈ 105 µM); in assay [19] it was 50 µg/mL (≈ 105 µM). Also, the lowest concentration to inhibit growth in assay [23] (MIC) was 50 µg/mL (≈ 105 µM). Besides, the zone of inhibition at 200 µg/disc in assay [6] was found to be 36 mm; in assay [7], 32 mm; in assay [9] it was 33 mm; in assay [10], 37 mm; in [13], 33 mm; in [18] it was 30 mm. Further, the zone of inhibition at 200 µg/disc in [21] was 28 mm.
Take `O=C(N[C@H](CO)[C@H](O)c1ccc([N+](=O)[O-])cc1)C(Cl)Cl` [CHLORAMPHENICOL]: the MIC came out at 6.25 µg/mL (≈ 19.3 µM) in assay [4], 6.25 µg/mL (≈ 19.3 µM) in [5], 12.5 µg/mL (≈ 38.7 µM) in assay [14] and 12.5 µg/mL (≈ 38.7 µM) in assay [17]. Besides, the zone of inhibition at 200 µg/disc in assay [7] is 44 mm; in [9], 41 mm; in assay [18] it was 42 mm; in assay [21], 45 mm. In addition, the zone of inhibition at 100 µg/disc was 35 mm in assay [12], 38 mm in assay [15], 37 mm in [16] and 42 mm in assay [22].
